Laboratory results taken from ChEMBL document CHEMBL1157289, “Antiparasitic activity of some xanthones and biflavonoids from the root bark of Garcinia livingstonei” (J Nat Prod, 2006).

Assays:
MRC5 = assay: Cytotoxicity against human MRC5 cells by alamar-blue assay; assay type: cell-based
In short: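 Cells seeded at 5000/well, washed after 24 h, then given 4-fold dilutions in RPMI + 5% FCS, final DMSO below 0.5%. 7 days at 37 °C, 5% CO2, untreated controls included.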

Leishmania infantum = assay: Antileishmanial activity against Leishmania infantum MHOM/MA(BE)/67 amastigotes in mouse peritoneal macrophages; assay type: functional, organism-based
In short: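 Amastigotes from serially passaged Syrian hamster infection; macrophages elicited by intraperitoneal 2% starch, harvested 24-48 h later. 5-day incubation; Giemsa-stained microscopic count; % reduction of parasite burden vs control, IC50 determined.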

Trypanosoma cruzi [1] = assay: Antitrypanosomal activity against Trypanosoma cruzi in mouse peritoneal macrophages; assay type: functional, organism-based
In short: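 Primary mouse peritoneal macrophages, 30 000/well, infected after 24 h with about 10 000 trypomastigotes alongside 4-fold drug dilutions. 7 days at 37 °C, 5% CO2.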

[2] = tested on: Trypanosoma brucei brucei; assay: Antitrypanosomal activity against Trypanosoma brucei brucei; assay type: functional, organism-based
Plasmodium falciparum = assay: Antiplasmodial activity against chloroquine-sensitive Plasmodium falciparum Ghana by LDH reporter assay; assay type: functional, organism-based
[3] = Cytotoxicity in Leishmania infantum MHOM/MA(BE)/67 amastigotes infected mouse peritoneal macrophages; assay type: cell-based; settings: macrophage
Trypanosoma cruzi [4] = assay: Antitrypanosomal activity against Trypanosoma cruzi trypomastigotes assessed as immobilized trypomastigotes after 48 hrs; assay type: functional

SMILES	IC50 (MRC5) [µM]	IC50 (Leishmania infantum) [µM]	IC50 (Trypanosoma cruzi [1]) [µM]	IC50 [2] [µM]	IC50 (Plasmodium falciparum) [µM]	Activity [3]	MC100 (Trypanosoma cruzi [4]) [µM]
O=C1c2c(O)cc(O)cc2O[C@H](c2ccc(O)cc2)[C@H]1c1c(O)cc(O)c2c(=O)cc(-c3ccc(O)c(O)c3)oc12 [MORELLOFLAVONE]	> 64	–	–	–	–	–	–
CC1=C[C@@H](c2cc(O)c3c(=O)c4cccc(O)c4oc3c2O)[C@](C)(/C=C/c2cc(O)c3c(=O)c4cccc(O)c4oc3c2O)CC1 [GARCIVILIN C]	52.3	> 64	39.2	7.7	> 64	–	–
CC(C)=CCCC1(C)C=Cc2c(cc(O)c3c(=O)c4cccc(O)c4oc23)O1 (stereo not drawn)	> 64	> 64	8	5	52	–	–
COc1ccc([C@@H]2CC(=O)c3c(O)cc(O)c([C@@H]4C(=O)c5c(O)cc(O)cc5O[C@H]4c4ccc(O)cc4)c3O2)cc1	38	> 64	34.7	28.3	6	–	–
CC1=C[C@H](c2cc(O)c3c(=O)c4cccc(O)c4oc3c2O)[C@](C)(/C=C/c2cc(O)c3c(=O)c4cccc(O)c4oc3c2O)CC1 [GARCILIVIN A]	2	32	4	0.4	6.7	Toxic	–
CC(C)=CCC/C(C)=C/Cc1c(O)cc(O)c2c(=O)c3cccc(O)c3oc12	> 64	> 64	5.7	2	59	–	–
C=CC(C)(C)c1cc(O)c2oc3c4c(ccc3c(=O)c2c1O)C=CC(C)(C)O4	–	–	–	–	–	–	8
CC(C)=CCc1cc(O)c2c(=O)c3cccc(O)c3oc2c1O	> 32	27	7	0.87	10	–	–
